Experimental data pooled from the literature.
Target: MAP kinase-activated protein kinase 5 (MAPKAPK5, Homo sapiens, UniProt Q8IW41)
Sequence (Q8IW41 1-473, as in one of the studies): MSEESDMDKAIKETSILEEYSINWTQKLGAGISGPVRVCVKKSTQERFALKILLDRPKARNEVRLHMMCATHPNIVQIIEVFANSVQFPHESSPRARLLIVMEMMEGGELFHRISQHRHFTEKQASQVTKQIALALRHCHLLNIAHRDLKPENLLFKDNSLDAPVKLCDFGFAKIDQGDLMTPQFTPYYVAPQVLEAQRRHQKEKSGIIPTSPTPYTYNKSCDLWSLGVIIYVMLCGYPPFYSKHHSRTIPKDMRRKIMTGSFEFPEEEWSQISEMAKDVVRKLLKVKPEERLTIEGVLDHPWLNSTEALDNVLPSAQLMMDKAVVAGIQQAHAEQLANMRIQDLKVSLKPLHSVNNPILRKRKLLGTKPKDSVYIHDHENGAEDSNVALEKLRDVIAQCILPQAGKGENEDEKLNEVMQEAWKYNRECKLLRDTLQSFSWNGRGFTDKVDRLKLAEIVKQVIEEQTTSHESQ

The remaining binding of `CO[C@@H](C)c1c(Nc2ccc([C@H](N(C)C(=O)C3CCS(=O)(=O)CC3)C(F)(F)F)cc2)cnc2cc(Cl)nn12` is reported as 100% (cell-free assay; competition with immobilised ligand; 1 µM).
The remaining activity of `Cc1sc(C(=O)NC2COC2)cc1-n1cc(NC(=O)Nc2c(F)cccc2Cl)cn1` is reported as 96.5% (enzyme activity; inhibitor; 10 µM).
`CN(C)c1ncnc(-c2ccc3nc(Nc4cc(CN5CCN(C(=O)CC(F)(F)F)CC5)ccn4)[nH]c3c2)c1Cl` has a remaining binding of 96% (cell-free assay; competition with immobilised ligand; 1 µM).
`Nc1nc(Nc2ccccc2)sc1C(=O)c1c(F)cccc1F` has a remaining activity of 63% (enzyme activity; inhibitor; 10 µM).
For `O=C1Nc2ccc(Cl)cc2C1=Cc1cc(Cl)c(O)c(Cl)c1`, the remaining signal was 92.4% (cell-free assay; 0.5 µM).
The remaining binding of `Cc1nc(C2CCN(C(=O)c3ccc(OC(F)(F)F)cc3N)CC2)c2ncc(N3CCN(C)CC3)cc2n1` is reported as 94% (cell-free assay; competition with immobilised ligand; 1 µM).
`CNCc1ccc(-c2cc(-c3nc(-c4ccc(S(=O)(=O)C(C)C)cc4)cnc3N)on2)cc1` gave an inhibition of 0% (enzyme activity; inhibitor; 2 µM).
The remaining binding of `COCCOc1nc(-c2ccc(Cl)nc2)nc2c1CN(C(=O)c1ncn3ccccc13)CC2` is reported as 100% (cell-free assay; competition with immobilised ligand; 0.1 µM).
The remaining activity of `CC(C)(O)[C@H]1CC[C@H](Nc2ccc3ncc(-c4cccc(C(F)(F)F)c4)n3n2)CC1` is reported as 105% (enzyme activity; inhibitor; 1 µM).
`Cn1c(=O)n(-c2ccc(C(C)(C)C#N)cc2)c2c3cc(-c4cnc5ccccc5c4)ccc3ncc21` gave a remaining activity of 93% (enzyme activity; inhibitor; 10 µM).
The inhibition of `CC/C(=N\NC(=O)NCc1cccc(O)c1)c1ccc(O)c(C)c1O` is reported as -8% (enzyme activity; inhibitor; 0.1 µM).
`Cc1nc(Cc2cccc(C(F)(F)F)c2)sc1-c1ccc(C(N)=O)nc1` has a remaining binding of 100% (cell-free assay; competition with immobilised ligand; 1 µM).
The inhibition of `CNC(=O)c1cc(Oc2ccc(NC(=O)Nc3ccc(Cl)c(C(F)(F)F)c3)cc2)ccn1` is reported as 18% (enzyme activity; inhibitor; 0.3 µM).
The remaining signal of `CCN(CC)CCNC(=O)c1c(C)[nH]c(/C=C2\C(=O)Nc3ccc(F)cc32)c1C` is reported as 82.7% (cell-free assay; 0.5 µM).
With `COc1cc(Cl)c(C(=O)N[C@@H](CN[C@H]2CC[C@@H](N)CC2)Cc2ccc(C#N)cc2)cc1-c1ccc(CN[C@H](C)c2ccc(C)cc2)o1` the remaining activity was 89% (enzyme activity; inhibitor; 1 µM).
The remaining activity of `COc1cc(Nc2cnc(C#N)c(O[C@H](C)CN(C)C)n2)ncc1-c1cnn(C)c1` is reported as 78% (enzyme activity; inhibitor; radiometric; 1 µM).
With `CNC(=O)Nc1ccc2c(c1)CC[C@@]21OC(=O)N(CC(=O)N(Cc2ccc(F)cc2)[C@@H](C)C(F)(F)F)C1=O` the remaining binding was 82% (cell-free assay; competition with immobilised ligand; 1 µM).
`FC(F)(F)Oc1cccc(-c2cnc3ccc(-c4ccncc4)nn23)c1` has an activity vs control of 85% (enzyme activity; inhibitor; radiometric; 1 µM).
